Assay results published in ChEMBL document CHEMBL2434829, “Synthesis of new andrographolide derivatives and evaluation of their antidyslipidemic, LDL-oxidation and antioxidant activity” (2013).
The source made the active and inactive calls. The calls are words filed in the database; no cut-off is given here.

Key:
Rattus norvegicus [1] = assay: Antidyslipidemic activity in Charles foster rat assessed as increase in triton WR-1339-reduced HDL cholesterol level in plasma at 100 mg/kg, po after 18 hrs by poly anionic precipitation method relative to triton-treated rat; format: functional, organism-based; parameters: dose 100 mg/kg
Summary of the method: (§1)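 Male adult Charles Foster rats (200–225 g), 6/group. Triton WR-1339 400 mg/kg i.p.; test agent in gum acacia suspension in water given orally together with triton, diet withdrawn. After 18 h, blood drawn from retro-orbital sinus into EDTA tubes under thiopentone anaesthesia. Plasma split into VLDL, LDL and HDL by polyanionic precipitation, then cholesterol measured. Mean ± SD.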

Rattus norvegicus [2] = assay: Antidyslipidemic activity in Charles foster rat assessed as decrease in triton WR-1339-induced phospholipid level in plasma at 150 mg/kg, po after 18 hrs relative to triton-treated rat; format: functional; parameters: scale not given: the % may be the effect or the level left
Summary of the method: (§2)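 Male adult Charles Foster rats (200–225 g), six per group. Triton WR-1339 400 mg/kg i.p., with test agent given orally at the same time as a gum acacia suspension in water; food withdrawn. Controls received vehicle. At 18 h, retro-orbital EDTA blood taken and centrifuged 2500 × g for 10 min at 4 °C. Plasma diluted 1:3 in saline; TC, PL and TG read enzymatically on an autoanalyzer. Percent change against triton group.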

Rattus norvegicus [3] = assay: Antidyslipidemic activity in Charles foster rat assessed as increase in triton WR-1339-reduced post heparin lipolytic activity level in plasma at 150 mg/kg, po after 18 hrs by spectrophotometric analysis relative to triton-treated rat; format: functional; parameters: scale not given: the % may be the effect or the level left
Summary of the method: (§3)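 Triton WR-1339 hyperlipidemia in male Charles Foster rats: 400 mg/kg i.p. plus oral dose in gum acacia vehicle, fasted, 6 rats/group. Plasma taken 18 h later from retro-orbital blood. Post-heparin lipolytic activity measured spectrophotometrically as nmol free fatty acids formed/h/ml plasma. Percent change against triton-only rats; mean ± SD.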

Rattus norvegicus [4] = assay: Antidyslipidemic activity in Charles foster rat assessed as increase in triton WR-1339-reduced post heparin lipolytic activity level in plasma at 50 mg/kg, po after 18 hrs by spectrophotometric analysis relative to triton-treated rat; format: functional; parameters: scale not given: the % may be the effect or the level left; summary of the method: as §3
Rattus norvegicus [5] = assay: Antidyslipidemic activity in Charles foster rat assessed as decrease in triton WR-1339-induced total cholesterol level in plasma at 50 mg/kg, po after 18 hrs relative to triton-treated rat; format: functional; parameters: scale not given: the % may be the effect or the level left; summary of the method: as §2
Rattus norvegicus [6] = assay: Antidyslipidemic activity in Charles foster rat assessed as decrease in triton WR-1339-induced triglyceride level in plasma at 50 mg/kg, po after 18 hrs relative to triton-treated rat; format: functional; parameters: scale not given: the % may be the effect or the level left; summary of the method: as §2
Rattus norvegicus [7] = assay: Antidyslipidemic activity in Charles foster rat assessed as decrease in triton WR-1339-induced triglyceride level in plasma at 200 mg/kg, po after 18 hrs relative to triton-treated rat; format: functional; parameters: scale not given: the % may be the effect or the level left; summary of the method: as §2
Rattus norvegicus [8] = assay: Antidyslipidemic activity in Charles foster rat assessed as decrease in triton WR-1339-induced phospholipid level in plasma at 100 mg/kg, po after 18 hrs relative to triton-treated rat; format: functional; parameters: scale not given: the % may be the effect or the level left; summary of the method: as §2
Rattus norvegicus [9] = assay: Antidyslipidemic activity in Charles foster rat assessed as decrease in triton WR-1339-induced total cholesterol level in plasma at 100 mg/kg, po after 18 hrs relative to triton-treated rat; format: functional; parameters: scale not given: the % may be the effect or the level left; summary of the method: as §2
Rattus norvegicus [10] = assay: Antidyslipidemic activity in Charles foster rat assessed as decrease in triton WR-1339-induced VLDL cholesterol level in plasma at 100 mg/kg, po after 18 hrs by poly anionic precipitation method relative to triton-treated rat; format: functional, organism-based; parameters: dose 100 mg/kg; summary of the method: as §1
[11] = Antioxidant activity assessed as decrease in hydroxyl radicals level by measuring formation of malondialdehyde at 200 ug/ml after 90 mins by spectrophotometric analysis relative to control; format: functional; parameters: scale not given: the % may be the effect or the level left
Summary of the method: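 Hydroxyl radicals generated without enzyme from deoxyribose 2.8 mM, FeSO4·7H2O 2 mM, sodium ascorbate 2.0 mM and H2O2 2.8 mM in 50 mM KH2PO4 pH 7.4. Compound at 200 µg/mL. Incubated 37 °C for 90 min. Mannitol as standard.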

Rattus norvegicus [12] = assay: Antidyslipidemic activity in Charles foster rat assessed as decrease in triton WR-1339-induced LDL cholesterol level in plasma at 100 mg/kg, po after 18 hrs by poly anionic precipitation method relative to triton-treated rat; format: functional, organism-based; parameters: dose 100 mg/kg; summary of the method: as §1
Rattus norvegicus [13] = assay: Antidyslipidemic activity in Charles foster rat assessed as decrease in triton WR-1339-induced triglyceride level in plasma at 150 mg/kg, po after 18 hrs relative to triton-treated rat; format: functional; parameters: scale not given: the % may be the effect or the level left; summary of the method: as §2
Rattus norvegicus [14] = assay: Antidyslipidemic activity in Charles foster rat assessed as decrease in triton WR-1339-induced total cholesterol level in plasma at 25 mg/kg, po after 18 hrs relative to triton-treated rat; format: functional; parameters: scale not given: the % may be the effect or the level left; summary of the method: as §2
[15] = Antioxidant activity assessed as reduction of LDL-oxidation at 200 ug/ml after 1 hr by TBARS assay in presence of Cu 2+ relative to control; format: functional; parameters: scale not given: the % may be the effect or the level left; details: in the assay text read “after 16 hr” for “after 1 hr”
Summary of the method: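 LDL obtained by ultracentrifugation of serum from overnight-fasted normolipemic donors, dialyzed against 150 mM NaCl with 0.02% EDTA under N2, purity checked by PAGE. LDL 0.71 mg with CuCl2·2H2O 10 µM, compound at 200 µg/mL, in 50 mM PBS pH 7.4 for 16 h at 37 °C. Lipid peroxides read as TBARS after heating with SDS, acetic acid and 0.8% TBA for 1 h in boiling water.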

[16] = Antioxidant activity assessed as reduction of microsomal lipid per-oxidation level by measuring formation of malondialdehyde at 200 ug/ml after 90 mins by spectrophotometric analysis relative to control; format: functional; parameters: scale not given: the % may be the effect or the level left
Rattus norvegicus [17] = assay: Antidyslipidemic activity in Charles foster rat assessed as decrease in triton WR-1339-induced phospholipid level in plasma at 25 mg/kg, po after 18 hrs relative to triton-treated rat; format: functional; parameters: scale not given: the % may be the effect or the level left; summary of the method: as §2
Rattus norvegicus [18] = assay: Antidyslipidemic activity in Charles foster rat assessed as decrease in triton WR-1339-induced phospholipid level in plasma at 200 mg/kg, po after 18 hrs relative to triton-treated rat; format: functional; parameters: scale not given: the % may be the effect or the level left; summary of the method: as §2
Rattus norvegicus [19] = assay: Antidyslipidemic activity in Charles foster rat assessed as decrease in triton WR-1339-induced phospholipid level in plasma at 50 mg/kg, po after 18 hrs relative to triton-treated rat; format: functional; parameters: scale not given: the % may be the effect or the level left; summary of the method: as §2
Rattus norvegicus [20] = assay: Antidyslipidemic activity in Charles foster rat assessed as increase in triton WR-1339-reduced post heparin lipolytic activity level in plasma at 25 mg/kg, po after 18 hrs by spectrophotometric analysis relative to triton-treated rat; format: functional; parameters: scale not given: the % may be the effect or the level left; summary of the method: as §3
[21] = Antioxidant activity assessed as decrease in superoxide anions level by measuring formation of formazone at 200 ug/ml after 30 mins by spectrophotometric analysis relative to control; format: functional; parameters: scale not given: the % may be the effect or the level left
Summary of the method: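 Superoxide made enzymatically with xanthine ([…]), xanthine oxidase (0.04 U) and nitroblue tetrazolium (320 µM) in 100 mM phosphate buffer pH 8.2. Compound at 200 µg/mL, sonicated in buffer. Incubated 37 °C for 30 min, stopped with glacial acetic acid, formazan read spectrophotometrically. Allopurinol as standard.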

Rattus norvegicus [22] = assay: Antidyslipidemic activity in Charles foster rat assessed as decrease in triton WR-1339-induced total cholesterol level in plasma at 150 mg/kg, po after 18 hrs relative to triton-treated rat; format: functional; parameters: scale not given: the % may be the effect or the level left; summary of the method: as §2
Rattus norvegicus [23] = assay: Antidyslipidemic activity in Charles foster rat assessed as increase in triton WR-1339-reduced lipoprotein lipase level in liver at 100 mg/kg, po relative to triton-treated rat; format: functional, organism-based; parameters: dose 100 mg/kg
Summary of the method: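 Rats given triton WR-1339 (400 mg/kg i.p.) with oral test agent in gum acacia, 6 per group. Liver homogenized 10% w/v in cold 100 mM phosphate buffer pH 7.2 and assayed for total lipoprotein lipase lipolytic activity. Mean ± SD.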

Rattus norvegicus [24] = assay: Antidyslipidemic activity in Charles foster rat assessed as increase in triton WR-1339-reduced post heparin lipolytic activity level in plasma at 100 mg/kg, po after 18 hrs by spectrophotometric analysis relative to triton-treated rat; format: functional; parameters: scale not given: the % may be the effect or the level left; summary of the method: as §3
Rattus norvegicus [25] = assay: Antidyslipidemic activity in Charles foster rat assessed as decrease in triton WR-1339-induced total cholesterol level in plasma at 200 mg/kg, po after 18 hrs relative to triton-treated rat; format: functional; parameters: scale not given: the % may be the effect or the level left; summary of the method: as §2
Rattus norvegicus [26] = assay: Antidyslipidemic activity in Charles foster rat assessed as decrease in triton WR-1339-induced triglyceride level in plasma at 25 mg/kg, po after 18 hrs relative to triton-treated rat; format: functional; parameters: scale not given: the % may be the effect or the level left; summary of the method: as §2
Rattus norvegicus [27] = assay: Antidyslipidemic activity in Charles foster rat assessed as increase in triton WR-1339-reduced post heparin lipolytic activity level in plasma at 200 mg/kg, po after 18 hrs by spectrophotometric analysis relative to triton-treated rat; format: functional; parameters: scale not given: the % may be the effect or the level left; summary of the method: as §3
Rattus norvegicus [28] = assay: Antidyslipidemic activity in Charles foster rat assessed as decrease in triton WR-1339-induced triglyceride level in plasma at 100 mg/kg, po after 18 hrs relative to triton-treated rat; format: functional; parameters: scale not given: the % may be the effect or the level left; summary of the method: as §2

| Structure (SMILES) | Activity (Rattus norvegicus [1]) | Activity (Rattus norvegicus [2]) [%] | Activity (Rattus norvegicus [3]) [%] | Activity (Rattus norvegicus [4]) [%] | Activity (Rattus norvegicus [5]) [%] | Activity (Rattus norvegicus [6]) [%] | Activity (Rattus norvegicus [7]) [%] | Activity (Rattus norvegicus [8]) [%] | Activity (Rattus norvegicus [9]) [%] | Activity (Rattus norvegicus [10]) | Activity [11] [%] | Activity (Rattus norvegicus [12]) | Activity (Rattus norvegicus [13]) [%] | Activity (Rattus norvegicus [14]) [%] | Activity [15] [%] | Activity [16] [%] | Activity (Rattus norvegicus [17]) [%] | Activity (Rattus norvegicus [18]) [%] | Activity (Rattus norvegicus [19]) [%] | Activity (Rattus norvegicus [20]) [%] | also measured |
| --- | --- | --- | --- | --- | --- | --- | --- | --- | --- | --- | --- | --- | --- | --- | --- | --- | --- | --- | --- | --- | --- |
| C=C1CC[C@@H]2[C@](C)(CO)[C@H](O)CC[C@@]2(C)[C@@H]1C/C=C1/C(=O)OC[C@H]1O [ANDROGRAPHOLIDE] | Active | 29 | 18 | 13 | 21 | 21 | 30 | 26 | 27 | Active | 36 | Active | 30 | 14 | 45 | 38 | 12 | 30 | 20 | 10 | Activity [21]: 33%; Activity (Rattus norvegicus [22]): 29%; Activity (Rattus norvegicus [23]): Active; Activity (Rattus norvegicus [24]): 16%; Activity (Rattus norvegicus [25]): 29%; Activity (Rattus norvegicus [26]): 15%; Activity (Rattus norvegicus [27]): 18%; Activity (Rattus norvegicus [28]): 28% |
| C=C1CC[C@@H]2[C@](C)(COS(=O)(=O)c3ccc(C)cc3)[C@H](O)CC[C@@]2(C)[C@@H]1C/C=C1/C(=O)OC[C@H]1O | Active | 39 | 18 | 13 | 22 | 20 | 37 | 37 | 33 | Active | 46 | Active | 37 | 16 | 55 | 40 | 15 | 40 | 22 | 10 | Activity [21]: 41%; Activity (Rattus norvegicus [22]): 34%; Activity (Rattus norvegicus [23]): Active; Activity (Rattus norvegicus [24]): 18%; Activity (Rattus norvegicus [25]): 34%; Activity (Rattus norvegicus [26]): 14%; Activity (Rattus norvegicus [27]): 18%; Activity (Rattus norvegicus [28]): 35% |
